One data set deals with cannabinoid CB2 receptor. The settings on record: background statement, ref not given; cited from earlier work.
The test system of data set [1] is vanilloid (TRP) receptors. The settings on record: background statement, ref not given; cited from earlier work.
The target in data set [2] is T1, rFAAH (Rattus norvegicus, UniProt P97612).
T1 sequence (P97612 30-579 limits assumed): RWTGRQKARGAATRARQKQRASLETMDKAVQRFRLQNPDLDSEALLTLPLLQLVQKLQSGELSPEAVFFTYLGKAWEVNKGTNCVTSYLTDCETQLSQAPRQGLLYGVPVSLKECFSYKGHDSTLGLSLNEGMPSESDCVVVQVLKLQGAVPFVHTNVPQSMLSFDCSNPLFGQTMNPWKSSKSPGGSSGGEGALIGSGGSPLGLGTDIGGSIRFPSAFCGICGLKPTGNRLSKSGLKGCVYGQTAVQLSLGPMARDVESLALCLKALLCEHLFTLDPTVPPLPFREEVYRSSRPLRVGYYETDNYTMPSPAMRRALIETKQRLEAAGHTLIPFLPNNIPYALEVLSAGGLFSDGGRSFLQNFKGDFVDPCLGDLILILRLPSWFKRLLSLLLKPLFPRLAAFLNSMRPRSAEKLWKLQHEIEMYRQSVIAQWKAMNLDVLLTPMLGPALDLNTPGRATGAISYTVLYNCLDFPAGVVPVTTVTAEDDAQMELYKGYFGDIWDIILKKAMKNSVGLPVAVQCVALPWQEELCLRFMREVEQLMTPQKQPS
Briefly: Lineweaver–Burk kinetic analysis. In kind it is biochemical. The settings on record: after 3 h preincubation with the enzyme.

The test system of another data set is cannabinoid CB1 receptor. The settings on record: background statement, ref not given; cited from earlier work.
The test system of data set [3] is lipid amides in the brain. The settings on record: mice, i.p.; cited from earlier work.
In data set [4] the target is T2, purified recombinant rat FAAH (Rattus norvegicus, UniProt P97612).
T2 sequence (P97612 30-579 limits assumed): T1 sequence (P97612 30-579 limits assumed)
Briefly: Reversibility of FAAH inhibition by dialysis dilution. In kind it is biochemical. The settings on record: 3 h preincubation 22 °C, then dialysis 4 °C, 18 h, 370-fold, pH 9. An outline of the steps:
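Purified recombinant rat FAAH (E. coli-expressed) in pH 9.0 Tris/EDTA/glycerol/Triton X-100/Hepes buffer, preincubated 3 h at 22 °C with test compound (final 80, 100 or 150 nM) or DMSO. Triplicate pre-dialysis activity assay, then dialysis (10 000 MW cutoff) against PBS, 4 °C, 18 h, stirred. Post-dialysis activity assayed in triplicate and expressed as % of DMSO control.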

The test system of data set [5] is common P450 metabolism enzymes. The settings on record: background statement, ref not given; cited from earlier work.
A further data set deals with analgesia. The settings on record: cited from earlier work.
The target of data set [6] is T1, rFAAH. In kind it is biochemical.
For data set [7], the system named is human ether-a-go-go related gene product (hERG). The settings on record: background statement, ref not given; cited from earlier work.
A further data set deals with neuropathic pain. The settings on record: cited from earlier work.
Data set [8] concerns endogenous brain levels of FAAH substrates (AEA, OEA, PEA). Briefly: Brain lipid levels after i.p. inhibitor administration. In kind it is in vivo. The settings on record: mice, 3 h post i.p. 30 mg/kg, relative to reversible inhibitor 2.
A short description of data set [9]: Recovery of thioesters from assay buffer and enzymatic assays. It counts as physicochemical. The settings on record: for recovery from the assay buffer: 6 h.
[10] abbreviates: enzyme–inhibitor preincubation 0–6 h.

Each structure is given as a SMILES string. Entries after “also recorded” stand apart in the source; their conditions may differ. Read-outs that look alike come from different tables or passages of the source.

In the case of `O=C(CCCCCCc1ccccc1)c1ncc(-c2ccccn2)o1` [compound 2], in the data set with cannabinoid CB2 receptor, the “binding to CB2 receptor” value was “does not bind”. Moreover, the “binding to vanilloid (TRP) receptors” value in data set [1] was “does not bind”. Besides, the “mode of inhibition (Lineweaver–Burk)” value on rFAAH [2] was “reversible, competitive”. For the same molecule, in the data set on cannabinoid CB1 receptor, the “binding to CB1 receptor” value was “does not bind”. Moreover, in data set [3], the “duration of elevation of brain lipid amides” value (“duration” below) is 2 to 3 h. The “recovery of enzyme activity after dialysis dilution” value (from here on “recovery of enzyme activity”) in data set [4] was “restored full enzyme activity; also recorded: nearly full recovery of enzyme activity”. The “inhibition of common P450 metabolism enzymes” value in data set [5] was “does not significantly inhibit”. Also, the analgesic effect entry with analgesia is recorded as “induces analgesia”. Further, at rFAAH [6] (setting [10]), the “time-dependent change of inhibition potency (in words)” value is recorded as “does not display time-dependent inhibition”. Further, the “inhibition of hERG” value in [7] is “does not significantly inhibit”.

Regarding `N#CCc1ccc(-c2cnc(C(=O)CCCCCCc3ccccc3)o2)nc1` [compound 14], the “mode of inhibition (Lineweaver–Burk)” value on rFAAH [2] was “noncompetitive”. For the same molecule, in the data set with neuropathic pain, the “activity in a mouse model of neuropathic pain” value is given as “long acting in vivo activity”. In addition, in [3], the “duration” value is greater than 6 h and the “time of peak brain lipid amide levels” value was 1.5 to 3 h. Moreover, the “increase of brain anandamide levels over that of 2” value (“increase of brain anandamide levels” for short) in [8] is “approximately 2 fold”. Further, in data set [4], the “recovery of enzyme activity” value was “failing to restore FAAH activity; also recorded: little or no recovery of enzyme activity”. Also, the “time-dependent change of inhibition potency (in words)” value on rFAAH [6] (setting [10]) was “did exhibit increases in potency”.

Consider `CSC(=O)CCCCc1cnc(C(=O)CCCCCCc2ccccc2)o1` [compound 25], for which, at rFAAH [2], the “mode of inhibition (Lineweaver–Burk)” value is recorded as “reversible, competitive”. In addition, in data set [9], the “recovery from the assay buffer” value was “recovered unchanged”.

As to `CCOC(=O)/C=C/c1ccc(-c2cnc(C(=O)CCCCCCc3ccccc3)o2)nc1` [compound 18], the “mode of inhibition (Lineweaver–Burk)” value on rFAAH [2] is given as “mixed kinetics”. In addition, in data set [4], the “recovery of enzyme activity” value was “did not restore enzyme activity”.

For the molecule `COC(=N)c1ccc(-c2cnc(C(=O)CCCCCCc3ccccc3)o2)nc1` [compound 8], at rFAAH [6], the “time-dependent change of inhibition potency (in words)” value is “did not display time-dependent increases in potency”.

For the molecule `CSC(=O)Cc1ccc(-c2cnc(C(=O)CCCCCCc3ccccc3)o2)nc1` [compound 16], the “mode of inhibition (Lineweaver–Burk)” value on rFAAH [2] is recorded as “reversible, competitive”. Besides, the “time-dependent change of inhibition potency (in words)” value at rFAAH [6] is “did not exhibit this time-dependent increase”.

Consider `N#Cc1ccc(-c2cnc(C(=O)CCCCCCc3ccccc3)o2)nc1` [compound 7], for which, on rFAAH [6], the “time-dependent change of inhibition potency (in words)” value is reported as “did not display time-dependent increases in potency”.

Turning to `CCOS(=O)(=O)/C=C/c1ccc(-c2cnc(C(=O)CCCCCCc3ccccc3)o2)nc1` [compound 20], at rFAAH [2], the “mode of inhibition (Lineweaver–Burk)” value is “noncompetitive”. The “increase of brain anandamide levels” value in data set [8] is “approximately 2 fold”.

As to `O=C(CCCCCCc1ccccc1)c1ncc(-c2ccc(CBr)cn2)o1` [compound 11], the “mode of inhibition (Lineweaver–Burk)” value on rFAAH [2] is “noncompetitive”. In the data set on neuropathic pain, the “activity in a mouse model of neuropathic pain” value is given as “long acting in vivo activity”. In addition, in data set [3], the “duration” value is greater than 6 h and the “time of peak brain lipid amide levels” value is 1.5 to 3 h. Besides, the “increase of brain anandamide levels” value in data set [8] is given as “approximately 2 fold”. Further, the “recovery of enzyme activity” value in data set [4] is “failing to restore FAAH activity; also recorded: little or no recovery of enzyme activity”. The “time-dependent change of inhibition potency (in words)” value at rFAAH [6] (setting [10]) is recorded as “most pronounced time-dependent increase in potency”.

For `COC(=N)Cc1ccc(-c2cnc(C(=O)CCCCCCc3ccccc3)o2)nc1` [compound 17], at rFAAH [2], the “mode of inhibition (Lineweaver–Burk)” value was “noncompetitive”. For the same molecule, the “recovery of enzyme activity” value in data set [4] is reported as “do not appear to be even slowly reversible”. On rFAAH [6] (setting [10]), the “time-dependent change of inhibition potency (in words)” value is on record as “did exhibit increases in potency”.

As to `O=C(CCCCCCc1ccccc1)c1ncc(-c2ccc(CCl)cn2)o1` [compound 12], the “time-dependent change of inhibition potency (in words)” value at rFAAH [6] (setting [10]) is given as “insensitive to preincubation”.

`C[S+]([O-])/C=C/c1ccc(-c2cnc(C(=O)CCCCCCc3ccccc3)o2)nc1` (stereo not shown) [compound 22]: on rFAAH [2], the “mode of inhibition (Lineweaver–Burk)” value is recorded as “noncompetitive”. The “increase of brain anandamide levels” value in data set [8] is on record as “approximately 2 fold”.

Turning to `COC(=O)c1ccc(-c2cnc(C(=O)CCCCCCc3ccccc3)o2)nc1` [compound 3], the “mode of inhibition (Lineweaver–Burk)” value at rFAAH [2] is given as “reversible, competitive”.

With `CSC(=O)c1ccc(-c2cnc(C(=O)CCCCCCc3ccccc3)o2)nc1` [compound 5], the “mode of inhibition (Lineweaver–Burk)” value on rFAAH [2] was “reversible, competitive”. In addition, the “recovery from the assay buffer” value in [9] is “recovered unchanged”. Besides, the “recovery from enzymatic assays” value in [9] (enzymatic assays) was “recovered unchanged”. In addition, on rFAAH [6], the “time-dependent change of inhibition potency (in words)” value was “did not exhibit this time-dependent increase”.

For the molecule `CS(=O)(=O)/C=C/c1ccc(-c2cnc(C(=O)CCCCCCc3ccccc3)o2)nc1` [compound 21], the “mode of inhibition (Lineweaver–Burk)” value at rFAAH [2] is listed as “noncompetitive”. Further, in data set [8], the “increase of brain anandamide levels” value is recorded as “approximately 2 fold”.

On to `N#C/C=C/c1ccc(-c2cnc(C(=O)CCCCCCc3ccccc3)o2)nc1` [compound 19], for which, on rFAAH [2], the “mode of inhibition (Lineweaver–Burk)” value is given as “mixed kinetics”. For the same molecule, in [4], the “recovery of enzyme activity” value is “did not restore enzyme activity”.
